Results reported in ChEMBL document CHEMBL1138222, “9-Benzylidene-naphtho[2,3-b]thiophen-4-ones as novel antimicrotubule agents-synthesis, antiproliferative activity, and inhibition of tubulin polymerization” (J Med Chem, 2006).
Values belong to the compound of their own block, whether it stands above or below them. Active and inactive are the calls of the source. No cut-off for these calls is given here.

Assays:
[1] = tested on: K562; experiment: Antiproliferative activity against human K562 cell line; format: functional, cell-based
[2] = target: T1, Tubulin (Homo sapiens) (UniProt P68371+Q9H4B7+P0DPH7+P68366+Q13509+Q71U36+P04350+Q3ZCM7+P07437+P68363+Q9BQE3+Q6PEY2+Q13885+Q9BVA1+Q9BUF5); experiment: Displacement of [3H]colchicine from tubulin by SPA assay; format: protein-complex assay
[3] = target: T1, Tubulin (Homo sapiens); experiment: Displacement of [3H]paclitaxel from tubulin by SPA assay; format: protein-complex assay
[4] = target: Tubulin (Sus scrofa, UniProt P02554+P02550); experiment: Inhibition of tubulin polymerization in porcine brain
[5] = Antiproliferative activity against KB/HeLa cells by XTT assay after 48 hrs; format: functional, cell-based; conditions: Homo sapiens
How it was run: (§1)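 Tumour cell lines were seeded at 1 × 10^3 to 8 × 10^4 cells/well for logarithmic growth and exposed to a concentration series for 48 h. Proliferation was read as cellular metabolic activity by XTT. IC50 came from dose-response curves by nonlinear regression, with at least two replicates.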

[6] = tested on: SK-OV-3; experiment: Antiproliferative activity against SKOV3 cells by XTT assay after 48 hrs; format: functional, cell-based; conditions: Homo sapiens, SK-OV-3, 48 h; how it was run: as §1
[7] = tested on: SF-268; experiment: Antiproliferative activity against SF268 cells by XTT assay after 48 hrs; format: functional, cell-based; conditions: Homo sapiens, SF-268, 48 h; how it was run: as §1
[8] = tested on: NCI-H460; experiment: Antiproliferative activity against NCI-H460 cells by XTT assay after 48 hrs; format: functional, cell-based; conditions: Homo sapiens, NCI-H460, 48 h; how it was run: as §1
[9] = tested on: RKO; experiment: Antiproliferative activity against RKO cells with ectopic-induced p27kip1-expression by XTT assay after 48 hrs; format: functional, cell-based; conditions: Homo sapiens
How it was run: (§2)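 RKO colon adenocarcinoma cells carry an ecdysone-inducible p27kip1 vector. On day 1 they were plated with 3 µM ponasterone A (induced, 2 × 10^4 cells/well) or without it (not induced, 6 × 10^3 cells/well) and held 24 h at 37 °C. Compound or DMSO control was then added for 48 h at 37 °C, followed by a standard XTT read-out.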

[10] = tested on: RKO; experiment: Antiproliferative activity against RKO cells by XTT assay after 48 hrs; format: functional, cell-based; conditions: Homo sapiens; how it was run: as §2
[11] = tested on: MDR; experiment: Antiproliferative activity against LT12 MDR cells by XTT assay after 48 hrs; format: functional, cell-based; conditions: Rattus norvegicus; how it was run: as §1
[12] = tested on: L1210; experiment: Antiproliferative activity against L1210 cells by XTT assay after 48 hrs; format: functional, cell-based; conditions: Mus musculus, L1210, 48 h; how it was run: as §1
[13] = tested on: L1210; experiment: Antiproliferative activity against L1210 VCR cells by XTT assay after 48 hrs; format: functional, cell-based; conditions: Mus musculus, L1210, 48 h; how it was run: as §1
[14] = tested on: P388; experiment: Antiproliferative activity against P388 cells by XTT assay after 48 hrs; format: functional, cell-based; conditions: Mus musculus, P388, 48 h; how it was run: as §1
[15] = tested on: P388; experiment: Antiproliferative activity against P388 ADR cells by XTT assay after 48 hrs; format: functional, cell-based; conditions: Mus musculus, P388, 48 h; how it was run: as §1
[16] = cells; conditions: Rattus norvegicus, LT12, 48 h
[17] = Cell cycle arrest in KB/HeLa cells by accumulation at S phase at 31.6 nM; format: functional, cell-based; conditions: Homo sapiens
How it was run: (§3)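 Subconfluent KB/HeLa cells were treated with a concentration series for 24 h at 37 °C, then detached and fixed in 70% ethanol. DNA was stained with propidium iodide alongside RNase digestion and measured by flow cytometry. Phase fractions came from cell-cycle modelling software, and IC50 from nonlinear regression.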

[18] = Cell cycle arrest in KB/HeLa cells by accumulation at S phase at 100 nM; format: functional, cell-based; conditions: Homo sapiens; how it was run: as §3
[19] = Cell cycle arrest in KB/HeLa cells by accumulation at S phase at 316 nM; format: functional, cell-based; conditions: Homo sapiens; how it was run: as §3
[20] = Cell cycle arrest in KB/HeLa cells by accumulation at G2/M phase at 0.1 nM; format: functional, cell-based; conditions: Homo sapiens; how it was run: as §3
[21] = Cell cycle arrest in KB/HeLa cells by accumulation at G2/M phase at 0.3 nM; format: functional, cell-based; conditions: Homo sapiens; how it was run: as §3
[22] = Cell cycle arrest in KB/HeLa cells by accumulation at G2/M phase at 1 nM; format: functional, cell-based; conditions: Homo sapiens; how it was run: as §3
[23] = Cell cycle arrest in KB/HeLa cells by accumulation at G2/M phase at 3.16 nM; format: functional, cell-based; conditions: Homo sapiens
[24] = Cell cycle arrest in KB/HeLa cells by accumulation at G2/M phase at 10 nM; format: functional, cell-based; conditions: Homo sapiens; how it was run: as §3
[25] = Cell cycle arrest in KB/HeLa cells by accumulation at G2/M phase at 31.6 nM; format: functional, cell-based; conditions: Homo sapiens; how it was run: as §3
[26] = Cell cycle arrest in KB/HeLa cells by accumulation at G2/M phase at 100 nM; format: functional, cell-based; conditions: Homo sapiens; how it was run: as §3
[27] = Cell cycle arrest in KB/HeLa cells by accumulation at G2/M phase at 316 nM; format: functional, cell-based; conditions: Homo sapiens; how it was run: as §3
[28] = Cell cycle arrest in KB/HeLa cells by accumulation at G1 phase at 0.1 nM; format: functional, cell-based; conditions: Homo sapiens; how it was run: as §3
[29] = Cell cycle arrest in KB/HeLa cells by accumulation at G1 phase at 0.3 nM; format: functional, cell-based; conditions: Homo sapiens; how it was run: as §3
[30] = Cell cycle arrest in KB/HeLa cells by accumulation at G1 phase at 1 nM; format: functional, cell-based; conditions: Homo sapiens; how it was run: as §3
[31] = Cell cycle arrest in KB/HeLa cells by accumulation at G1 phase at 3.16 nM; format: functional, cell-based; conditions: Homo sapiens; how it was run: as §3
[32] = Cell cycle arrest in KB/HeLa cells by accumulation at G1 phase at 10 nM; format: functional, cell-based; conditions: Homo sapiens; how it was run: as §3
[33] = Cell cycle arrest in KB/HeLa cells by accumulation at G1 phase at 31.6 nM; format: functional, cell-based; conditions: Homo sapiens; how it was run: as §3
[34] = Cell cycle arrest in KB/HeLa cells by accumulation at G1 phase at 100 nM; format: functional, cell-based; conditions: Homo sapiens; how it was run: as §3
[35] = Cell cycle arrest in KB/HeLa cells by accumulation at G1 phase at 316 nM; format: functional, cell-based; conditions: Homo sapiens; how it was run: as §3
[36] = Cell cycle arrest in KB/HeLa cells by accumulation at G2/M phase; format: functional, cell-based; conditions: Homo sapiens; how it was run: as §3
[37] = Cell cycle arrest in KB/HeLa cells by accumulation at S phase at 0.1 nM; format: functional, cell-based; conditions: Homo sapiens; how it was run: as §3
[38] = Cell cycle arrest in KB/HeLa cells by accumulation at S phase at 0.3 nM; format: functional, cell-based; conditions: Homo sapiens; how it was run: as §3
[39] = Cell cycle arrest in KB/HeLa cells by accumulation at S phase at 1 nM; format: functional, cell-based; conditions: Homo sapiens; how it was run: as §3
[40] = Cell cycle arrest in KB/HeLa cells by accumulation at S phase at 3.16 nM; format: functional, cell-based; conditions: Homo sapiens; how it was run: as §3
[41] = Cell cycle arrest in KB/HeLa cells by accumulation at S phase at 10 nM; format: functional, cell-based; conditions: Homo sapiens; how it was run: as §3

Structure (SMILES): O=[N+]([O-])c1ccc(COc2c3ccccc3cc3sccc23)cc1
IC50 [1]: 3.13 µM

Structure (SMILES): CC[C@]1(O)C[C@H]2CN(CCc3c([nH]c4ccccc34)[C@@](C(=O)OC)(c3cc4c(cc3OC)N(C=O)[C@H]3[C@@](O)(C(=O)OC)[C@H](OC(C)=O)[C@]5(CC)C=CCN6CC[C@]43[C@@H]65)C2)C1 [VINCRISTINE]
Activity [17]: 7.2%
Activity [18]: 4.8%
Activity [19]: 5.9%
Activity [20]: 11.1%
Activity [21]: 11.7%
Activity [22]: 17.2%
Activity [23]: 65.8%
Activity [24]: 86.7%
Activity [25]: 92.6%
Activity [26]: 95.1%
Activity [27]: 93.8%
Activity [28]: 61.2%
Activity [29]: 64.5%
Activity [30]: 53.7%
Activity [31]: 6.5%
Activity [32]: 0.5%
Activity [33]: 1%
Activity [34]: 0.2%
Activity [35]: 0.2%
EC50 [36]: 0.0024 µM
Activity [37]: 27.7%
Activity [38]: 24%
Activity [39]: 28.3%
Activity [40]: 26%
Activity [41]: 13.1%

Structure (SMILES): COc1ccc(CCC(=O)Oc2c3ccccc3cc3sccc23)cc1
IC50 [1]: > 90 µM

Structure (SMILES): COC(=O)Nc1nc2cc(C(=O)c3cccs3)ccc2[nH]1 [NOCODAZOLE]
Activity [17]: 25.7%
Activity [18]: 26.1%
Activity [19]: 6%
Activity [22]: 11.1%
Activity [23]: 10.6%
Activity [24]: 10%
Activity [25]: 9.9%
Activity [26]: 51.4%
Activity [27]: 93.2%
Activity [30]: 65.2%
Activity [31]: 64.6%
Activity [32]: 64.2%
Activity [33]: 64.4%
Activity [34]: 22.3%
Activity [35]: 0.9%
EC50 [36]: 0.091 µM
IC50 [5]: 0.14 µM
IC50 [9]: > 10 µM
IC50 [11]: 0.07 µM
IC50 [12]: 0.05 µM
IC50 [13]: 0.09 µM
IC50 [14]: 0.08 µM
IC50 [15]: 0.17 µM
Activity [39]: 23.6%
Activity [40]: 24.8%
Activity [41]: 25.7%
IC50 [16]: 0.04 µM

Structure (SMILES): O=C1c2ccccc2/C(=C/c2cc(Cl)cc(Cl)c2)c2sccc21
IC50 [1]: 0.42 µM

Structure (SMILES): COc1ccc(/C=C2/c3ccccc3C(=O)c3ccsc32)cc1
IC50 [1]: 0.44 µM
IC50 [4]: 3.3 µM

Structure (SMILES): COc1ccc(COc2c3ccccc3cc3sccc23)cc1OC
IC50 [1]: 0.9 µM
IC50 [4]: 3.98 µM

Structure (SMILES): CC(=O)O[C@H]1C(=O)[C@@]2(C)[C@H]([C@H](OC(=O)c3ccccc3)[C@]3(O)C[C@H](OC(=O)[C@H](O)[C@@H](NC(=O)c4ccccc4)c4ccccc4)C(C)=C1C3(C)C)[C@]1(OC(C)=O)CO[C@@H]1C[C@@H]2O [PACLITAXEL]
Activity [17]: 49.9%
Activity [18]: 11%
Activity [19]: 8.9%
Activity [22]: 10.1%
Activity [23]: 9.4%
Activity [24]: 8.5%
Activity [25]: 19%
Activity [26]: 87.8%
Activity [27]: 90.8%
Activity [30]: 63.2%
Activity [31]: 63.6%
Activity [32]: 64.8%
Activity [33]: 31.1%
Activity [34]: 1.2%
Activity [35]: 0.3%
EC50 [36]: 0.049 µM
IC50 [5]: 0.01 µM
IC50 [9]: > 3 µM
IC50 [11]: 0.4 µM
IC50 [13]: > 5 µM
IC50 [14]: 0.04 µM
IC50 [15]: > 5 µM
Activity [39]: 26.7%
Activity [40]: 27%
Activity [41]: 26.6%

Structure (SMILES): O=C1c2ccccc2/C(=C/c2c[nH]c3ccccc23)c2sccc21
IC50 [1]: 0.72 µM
IC50 [4]: 2.8 µM

Structure (SMILES): O=C1c2ccccc2/C(=C/c2cccs2)c2sccc21
IC50 [1]: 0.39 µM
IC50 [4]: 1.34 µM

More lines, in order of falling IC50 [1], values ahead:

IC50 [1]: 0.32 µM
Structure (SMILES): COc1ccc(/C=C2/c3ccccc3C(=O)c3ccsc32)cc1OC

IC50 [1]: 0.27 µM
Structure (SMILES): O=C1c2ccccc2/C(=C/c2ccc(O)c(O)c2)c2sccc21

IC50 [1]: 0.25 µM
Structure (SMILES): Cn1cc(/C=C2/c3ccccc3C(=O)c3ccsc32)c2ccccc21

IC50 [1]: 0.23 µM
IC50 [4]: 0.77 µM
Structure (SMILES): COc1ccc(/C=C2/c3ccccc3C(=O)c3ccsc32)c(O)c1

IC50 [1]: 0.1 µM
IC50 [4]: 0.88 µM
Structure (SMILES): COc1cc(/C=C2/c3ccccc3C(=O)c3ccsc32)ccc1O

IC50 [1]: 0.08 µM
Activity [2]: 0.29 µM
Activity [3]: inactive
IC50 [4]: 0.5 µM
IC50 [6]: 0.04 µM
IC50 [8]: 0.28 µM
IC50 [12]: 0.13 µM
IC50 [13]: 0.17 µM
IC50 [14]: 0.14 µM
IC50 [15]: 0.16 µM
IC50 [16]: 0.18 µM
Structure (SMILES): COc1ccc(/C=C2/c3ccccc3C(=O)c3ccsc32)c(OC)c1O
IC50 [5]: 0.19 µM
IC50 [7]: 0.05 µM
IC50 [9]: > 9 µM
IC50 [10]: 0.04 µM
IC50 [11]: 0.19 µM
